Rad51 HR inh = human RAD51 strand exchange inhibitors, primary screen, biochemical, fluorescence; hRad51 DNA strand exchange, fluorescence dequenching; DNA repair protein RAD51 homolog 1 (Homo sapiens), Q06609; AID 1385, 2008; actives 0.085% (n = 200,000); inhibition, % at 10 µM;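 active means inhibition above 40% at the single screening dose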
Target sequence (Q06609 whole entry, looked up): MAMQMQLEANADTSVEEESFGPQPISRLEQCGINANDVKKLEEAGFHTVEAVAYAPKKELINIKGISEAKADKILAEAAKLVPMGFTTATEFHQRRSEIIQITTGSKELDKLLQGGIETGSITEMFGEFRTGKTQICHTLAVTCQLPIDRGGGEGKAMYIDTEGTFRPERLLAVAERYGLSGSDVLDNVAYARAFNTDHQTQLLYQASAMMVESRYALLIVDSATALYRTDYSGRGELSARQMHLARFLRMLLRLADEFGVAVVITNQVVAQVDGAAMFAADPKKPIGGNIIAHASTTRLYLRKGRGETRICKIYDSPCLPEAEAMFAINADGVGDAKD
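Read-out basis: percent inhibition relative to plate controls and blanks / Assay system: human Rad51 nucleoprotein filaments preassembled on unlabelled ssDNA / Timing: filaments 15 min 37 °C, then compound 30 min / Control set: per-plate controls and blanks / Technique: fluorescence dequenching at 485/520 nm / Compound: 10 µM final, single point / Also added: Fluorescein- and BHQ1-tagged 47-mer duplex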
Lmaj promast = Leishmania major promastigote growth inhibition, primary screen. inhibition, % at 10 µM. actives 9% (n = 200,000). Leishmania major promastigotes, resazurin fluorescence viability;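 further: promastigotes grown with compound for 44 hours at 28 °C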
Arbovirus inh = antivirals against arbovirus infection, primary screen, cell-based, full library, 10K replicate subset; arbovirus infection cell-based antiviral screen; actives 0.37% (n = 200,000); inhibition, % at 10 µM; in the data active means inhibition above about 30%
CHOP inh = inhibitors of CHOP promoter induction, primary screen, cell-based, unfolded protein response, luciferase reporter. CHO-K1 CHOP-promoter luciferase, tunicamycin-induced, 15-18 h. inhibition, % at 10 µM. actives 3.8% (n = 220,000). AID 2732, 2010;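 active means compounds that reduced the stress-induced luciferase reporter signal by more than about 70% of percent inhibition, limit read from the data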
PKD1 kinase inh = inhibitors of human PKD1 kinase, biochemical, fluorescence polarization; PKD1 kinase fluorescence polarization assay; Serine/threonine-protein kinase D1 (Homo sapiens), Q15139; actives 0.056% (n = 200,000); inhibition, % (concentration not given with the values)
Wee1 stabilizer = Wee1 degradation inhibitors, primary screen, cell-based, HeLa, Wee1K328M-luciferase, luminescence; Wee1-like protein kinase (Homo sapiens), P30291; HeLa Luc-Wee1K328M stability; 100% = proteasome inhibitor MG132 effect; reporter increase, % at 5 µM; actives 1.2% (n = 220,000);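 active means activation above the mean of all tested compounds plus 3 SD, set per screening run, cut at about 8.8% in these data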;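 further: cells exposed to compound for 20 h before luminescence read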
A number is an active result; – = inactive; · = no result given. An excerpt weighted towards active compounds, which were near 12% of everything screened. Unless noted, no stated cut-off is given here; in the data, active means inhibition above about 50%; inactive means the rest.

SMILES	Rad51 HR inh	Lmaj promast	Arbovirus inh	CHOP inh	PKD1 kinase inh	Wee1 stabilizer
CCn1c(-c2cc(-c3ccc(C)cc3)nc3ccccc23)n[nH]c1=S	–	–	–	–	–	–
COC(=O)CCSC(=S)N1CCOCC1	–	·	·	–	·	–
Cc1nc(N2CCc3ccccc3C2)[nH]c(=O)c1Cc1ccccc1	–	–	–	78	–	–
O=C(Nc1nc(-c2ccccc2)cs1)c1cccs1	–	–	74	–	–	–
Cc1cc(C)cc(NCc2cc(=O)oc3cc(-c4ccccc4)c(O)cc23)c1	–	–	–	103.1	–	–
Cc1ccsc1/C=N/NC(=O)c1ccccn1	–	60	–	–	–	–
CN1CCN(S(=O)(=O)c2ccc(NC(=S)NC(=O)c3ccccc3)cc2)CC1	–	–	–	–	–	–
CC(C)Oc1ccc(CCNC(=O)CC2C(=O)NCCN2C)cc1 (stereo unspecified)	–	·	·	–	·	–
Cc1ccc(S(=O)(=O)/C(=C/Cl)NC(=O)c2ccccc2)cc1	–	99	–	–	–	–
Cc1ccc(S(=O)(=O)N2CCOC2CNC(=O)C(=O)NCc2ccncc2)cc1 (stereo unspecified)	·	·	·	–	·	–
CCOc1ccc(C(F)(F)F)cc1NC(=O)COc1ccc(C(F)(F)F)cc1[N+](=O)[O-]	–	–	–	–	–	–
Cc1cc(CSc2ccccc2)ccc1NC(=O)c1ccc(Br)cc1	–	–	–	95.7	–	–
C/C(=N\NC(=O)CN1CCN(Cc2ccccc2)CC1)c1cccs1	–	·	·	–	·	–
Cc1ccc(CNC(=O)/C=C/c2ccc(S(=O)(=O)NCc3ccco3)cc2)cc1	–	78	–	–	–	–
O=C(O)/C=C/c1ccc([N+](=O)[O-])o1	–	–	–	–	–	–
CC(=O)c1ccc(NC(=O)N2CCN(c3cccc(Cl)c3)CC2)cc1	–	59	–	–	–	–
Cc1noc(C)c1S(=O)(=O)N1CCC(C(=O)Nc2ccc(OC(F)(F)F)cc2)CC1	–	99.6	–	–	–	–
CSc1ccc(C(=O)/C=C/c2ccc(N)cc2)cc1	–	–	–	–	–	–
Cc1cc2c(N=NC(=O)C3CC3c3ccccc3)c(O)[nH]c2cc1Br (stereo unspecified)	–	–	–	71	–	–
CCOc1ccc(C(=O)Nc2sc3c(c2C(=O)OC)CC(C)(C)NC3(C)C)cc1	·	94	–	–	–	–
Cn1cccc1-c1nc2ccc(NC(=O)c3ccccc3)cc2[nH]1	–	–	–	–	–	10.2
CC1=CC(C)(C)N2C(=O)C(=Nc3ccc(O)cc3)c3cccc1c32	–	·	·	–	·	–
Cc1nc2ccccc2cc1OCc1ccc(Cl)cc1	–	–	–	83.5	–	–
O=C1N=c2ccccc2=C1c1c(O)n(-c2cccc(F)c2)[nH]c1=O	–	60.9	–	72.6	–	–
Cc1cc2cc(CCNC(=O)c3cccs3)c(=O)[nH]c2cc1C	·	–	–	–	–	–
SMILES	Rad51 HR inh	Lmaj promast	Arbovirus inh	CHOP inh	PKD1 kinase inh	Wee1 stabilizer
COc1cc(/C=C/C(=O)OCC(=O)N2CCc3ccccc3C2)ccc1O	–	75.9	–	–	–	–
Cc1cc(Cl)c(OCCCCN2CCOCC2)c(Br)c1	·	98	–	–	–	–
CCN=C1SC(CC(=O)NCc2ccccc2)C(=O)N1CC (stereo unspecified)	–	–	–	–	–	–
CC(C)N1C/C(=C/c2cccnc2)C(=O)/C(=C/c2cccnc2)C1	·	100	–	100	–	–
CC(C)C(=O)NNS(=O)(=O)c1ccccc1[N+](=O)[O-]	–	54	–	–	–	–
COc1ccc(CCNC(=O)C2CCN(Cc3nc(-c4cccc(Cl)c4)oc3C)CC2)cc1OC	·	–	–	–	–	–
COc1ccccc1NC(=S)N(Cc1cccnc1)Cc1ccco1	–	–	–	–	–	–
CN1CCN(NC(=O)c2ccc(Br)s2)CC1	·	·	·	–	·	–
Cc1ccccc1NC(=S)NCc1cccs1	–	–	–	–	–	–
CCCOc1ccc(/C(O)=C2/C(=O)C(=O)N(CCCn3ccnc3)C2c2ccco2)cc1 (stereo unspecified)	–	–	–	–	–	–
Cc1ccc(C(=O)NS(=O)(=O)c2ccccc2)cc1	–	–	–	–	–	–
O=C(O)COc1ccc(/C=N/n2cnc3scc(-c4cccs4)c3c2=O)cc1	·	–	–	–	–	–
O=C1/C(=C/c2ccc(Cl)cc2)NC(=S)N1Cc1cccnc1	–	84	–	–	–	–
Fc1ccc(Br)cc1C1C=C(c2ccc(Br)cc2)Nc2ncnn21 (stereo unspecified)	–	–	71	–	–	–
Cc1ccsc1CN(C)Cc1nc(C2CC2)no1	·	–	–	–	–	–
Cc1ccc(-n2nc3c([n+]2[O-])CCc2c-3no[n+]2[O-])cc1	–	–	–	89.9	–	–
O=[N+]([O-])c1cccc(/C=N/NC2CCS(=O)(=O)C2)c1 (stereo unspecified)	·	·	·	–	·	–
COc1ccc(C(=O)CSc2nnc(-c3cc4ccccc4cc3O)n2Cc2ccco2)cc1	–	69	–	–	–	–
COc1ccc(CN2CCCC(C(=O)c3cccc(OC(C)C)c3)C2)cc1Cn1cccn1 (stereo unspecified)	–	–	–	–	–	–
Cc1ccc(S(=O)(=O)N(Cc2ccccc2)c2ccccc2C(=O)NCc2cccnc2)cc1	·	64.3	–	–	–	–
COc1ccccc1N1CCN(C(CNS(=O)(=O)c2ccc(C)cc2)c2cccnc2)CC1 (stereo unspecified)	–	95.9	–	–	–	–
Cc1ccn(C(=O)c2ccc(NC(=O)CC(C)C)cc2)n1	–	–	–	–	–	–
C/C(=N\NS(=O)(=O)c1cccc([N+](=O)[O-])c1)c1cccnc1	–	–	–	–	–	–
Cc1cc(C)cc(NS(=O)(=O)c2ccc(NC(=S)NC(=O)c3ccc(Br)o3)cc2)c1	–	95	–	–	–	–
CCOc1ccc(CNCc2ccccc2Cl)cc1	–	–	–	–	–	–
CCOc1ccccc1NC(=O)C(=O)NCC1CCCN1CC (stereo unspecified)	–	–	–	–	–	–
